ChEMBL document CHEMBL3425486, “Lathyrol diterpenes as modulators of P-glycoprotein dependent multidrug resistance: structure-activity relationship studies on Euphorbia factor L3 derivatives” (J Med Chem, 2015)
pIC50: −log10 of the molar value.

Experiments:
[1] = biological target: T1, ATP-dependent translocase ABCB1 (Homo sapiens, UniProt P08183); assay: Inhibition of P-gp in human MCF7/ADR cells assessed as reversal of multidrug resistance by measuring relative enhancement intensity for adriamycin-induced cytotoxicity at 10 uM after 48 hrs by SRB colorimetric assay; type: cell-based; design: scale not given: the % may be the effect or the level left; settings: nci/adr-res
T1 sequence (P08183 whole entry): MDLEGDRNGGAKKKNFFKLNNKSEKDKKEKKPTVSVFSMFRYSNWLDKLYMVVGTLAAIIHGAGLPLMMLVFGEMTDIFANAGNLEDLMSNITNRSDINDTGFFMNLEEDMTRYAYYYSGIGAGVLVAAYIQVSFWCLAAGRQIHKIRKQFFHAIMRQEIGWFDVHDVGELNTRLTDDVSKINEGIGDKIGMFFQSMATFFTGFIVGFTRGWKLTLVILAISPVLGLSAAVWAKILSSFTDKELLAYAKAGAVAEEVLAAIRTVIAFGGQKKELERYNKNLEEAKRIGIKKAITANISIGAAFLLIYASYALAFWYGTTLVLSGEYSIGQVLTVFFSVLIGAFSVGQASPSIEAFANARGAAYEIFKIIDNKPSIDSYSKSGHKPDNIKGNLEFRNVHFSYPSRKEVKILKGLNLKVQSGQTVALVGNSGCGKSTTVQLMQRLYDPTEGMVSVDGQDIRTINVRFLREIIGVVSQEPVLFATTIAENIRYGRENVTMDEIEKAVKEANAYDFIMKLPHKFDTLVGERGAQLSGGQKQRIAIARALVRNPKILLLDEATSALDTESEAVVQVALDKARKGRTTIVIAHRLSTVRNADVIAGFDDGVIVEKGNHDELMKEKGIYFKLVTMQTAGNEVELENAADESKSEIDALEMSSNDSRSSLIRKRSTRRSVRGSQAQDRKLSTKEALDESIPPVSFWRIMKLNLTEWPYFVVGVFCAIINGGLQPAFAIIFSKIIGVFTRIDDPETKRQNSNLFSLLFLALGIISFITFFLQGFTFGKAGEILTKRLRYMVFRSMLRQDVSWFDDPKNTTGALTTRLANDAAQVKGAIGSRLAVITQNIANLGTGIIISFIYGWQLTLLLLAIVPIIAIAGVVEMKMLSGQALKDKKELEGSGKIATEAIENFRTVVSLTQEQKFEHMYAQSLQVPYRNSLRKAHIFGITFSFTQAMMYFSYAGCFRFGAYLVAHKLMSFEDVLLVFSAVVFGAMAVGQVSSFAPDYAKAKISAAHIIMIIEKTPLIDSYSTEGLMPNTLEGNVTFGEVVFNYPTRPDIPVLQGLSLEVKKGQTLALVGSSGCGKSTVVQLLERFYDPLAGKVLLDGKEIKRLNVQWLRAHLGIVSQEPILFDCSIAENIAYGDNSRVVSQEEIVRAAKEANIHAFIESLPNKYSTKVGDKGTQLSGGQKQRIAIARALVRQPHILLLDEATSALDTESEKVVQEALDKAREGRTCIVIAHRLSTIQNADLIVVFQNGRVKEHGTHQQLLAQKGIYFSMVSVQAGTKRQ

[2] = biological target: T1, ATP-dependent translocase ABCB1; assay: Inhibition of P-gp in human MCF7/ADR cells assessed as side scatter count of cells at 10 uM pre-treated for 1 hr at 37 degC followed by incubation with Rh123 for 1 hr by flow cytometry (reference value: 100.6 No unit); type: cell-based; settings: nci/adr-res
[3] = biological target: T1, ATP-dependent translocase ABCB1; assay: Inhibition of P-gp in human MCF7/ADR cells assessed as peak fluorescence intensity of cells at 20 uM pre-treated for 1 hr at 37 degC followed by incubation with Rh123 for 1 hr by flow cytometry (reference value: 87.3 No unit); type: cell-based; settings: nci/adr-res
[4] = tested on: MCF7; assay: Cytotoxicity against human MCF7 cells assessed as reduction in cell viability after 48 hrs by SRB colorimetric assay; type: functional, cell-based; settings: MCF7, 48 h
In short: (§1)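 MCF-7 from ATCC and its stepwise ADR-selected resistant subline, grown in RPMI-1640 with 10% FBS and penicillin/streptomycin at 37 °C, 5% CO2. 1 × 10^4 cells/well exposed to graded compound concentrations for 48 h. Cells fixed with 10% TCA, stained with 0.4% SRB in 1% acetic acid, dye extracted with 10 mM Tris base, OD read at 490 nm. Taxol positive control.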

[5] = biological target: T1, ATP-dependent translocase ABCB1; assay: Inhibition of P-gp in human MCF7/ADR cells assessed as side scatter count of cells at 20 uM pre-treated for 1 hr at 37 degC followed by incubation with Rh123 for 1 hr by flow cytometry (reference value: 100.6 No unit); type: cell-based; settings: nci/adr-res
[6] = biological target: T1, ATP-dependent translocase ABCB1; assay: Inhibition of P-gp in human MCF7/ADR cells assessed as forward scatter count of cells at 20 uM pre-treated for 1 hr at 37 degC followed by incubation with Rh123 for 1 hr by flow cytometry (reference value: 142.5 No unit); type: cell-based; settings: nci/adr-res
[7] = biological target: T1, ATP-dependent translocase ABCB1; assay: Inhibition of P-gp in human MCF7/ADR cells assessed as mean fluorescence intensity of cells at 20 uM pre-treated for 1 hr at 37 degC followed by incubation with Rh123 for 1 hr by flow cytometry (reference value: 108.1 +/- 43.9 No unit); type: cell-based; settings: nci/adr-res
[8] = biological target: T1, ATP-dependent translocase ABCB1; assay: Inhibition of P-gp in human MCF7/ADR cells assessed as peak fluorescence intensity of cells at 10 uM pre-treated for 1 hr at 37 degC followed by incubation with Rh123 for 1 hr by flow cytometry (reference value: 87.3 No unit); type: cell-based; settings: nci/adr-res
[9] = biological target: T1, ATP-dependent translocase ABCB1; assay: Inhibition of P-gp in human MCF7/ADR cells assessed as mean fluorescence intensity of cells at 10 uM pre-treated for 1 hr at 37 degC followed by incubation with Rh123 for 1 hr by flow cytometry (reference value: 108.1 +/- 43.9 No unit); type: cell-based; settings: nci/adr-res
[10] = biological target: T1, ATP-dependent translocase ABCB1; assay: Inhibition of P-gp in human MCF7/ADR cells assessed as peak fluorescence intensity of cells at 2 uM pre-treated for 1 hr at 37 degC followed by incubation with Rh123 for 1 hr by flow cytometry (reference value: 87.3 No unit); type: cell-based; settings: nci/adr-res
[11] = tested on: NCI/ADR-RES; assay: Inhibition of P-gp in human MCF7/ADR cells assessed as reversal of multidrug resistance at 10 uM by measuring ratio of EC50(adriamycin)/EC50(adriamycin + compound) after 48 hrs by SRB colorimetric assay; type: cell-based
[12] = biological target: T1, ATP-dependent translocase ABCB1; assay: Inhibition of P-gp in human MCF7/ADR cells assessed as mean fluorescence intensity of cells at 2 uM pre-treated for 1 hr at 37 degC followed by incubation with Rh123 for 1 hr by flow cytometry (reference value: 108.1 +/- 43.9 No unit); type: cell-based; settings: nci/adr-res
[13] = biological target: T1, ATP-dependent translocase ABCB1; assay: Inhibition of P-gp in human MCF7/ADR cells assessed as side scatter count of cells at 2 uM pre-treated for 1 hr at 37 degC followed by incubation with Rh123 for 1 hr by flow cytometry (reference value: 100.6 No unit); type: cell-based; settings: nci/adr-res
[14] = biological target: T1, ATP-dependent translocase ABCB1; assay: Inhibition of P-gp in human MCF7/ADR cells assessed as forward scatter count of cells at 10 uM pre-treated for 1 hr at 37 degC followed by incubation with Rh123 for 1 hr by flow cytometry (reference value: 142.5 No unit); type: cell-based; settings: nci/adr-res
[15] = Cytotoxicity against human MCF7/ADR cells assessed as reduction in cell viability after 48 hrs by SRB colorimetric assay; type: functional, cell-based; settings: NCI/ADR-RES; in short: as §1
[16] = biological target: T1, ATP-dependent translocase ABCB1; assay: Inhibition of P-gp in human MCF7/ADR cells assessed as forward scatter count of cells at 2 uM pre-treated for 1 hr at 37 degC followed by incubation with Rh123 for 1 hr by flow cytometry (reference value: 142.5 No unit); type: cell-based; settings: nci/adr-res
[17] = Inhibition of P-gp in human MCF7/ADR cells assessed as reversal of multidrug resistance at 10 uM by measuring EC50 for adriamycin-induced cytotoxicity after 48 hrs by SRB colorimetric assay; settings: nci/adr-res
[18] = Lipophilicity, log P of the compound; type: physicochemical; settings: octanol/water
[19] = biological target: T1, ATP-dependent translocase ABCB1; assay: Inhibition of P-gp in human MCF7/ADR cells assessed as mean fluorescence intensity of cells pre-treated for 1 hr at 37 degC followed by incubation with Rh123 for 1 hr by flow cytometry; type: cell-based; settings: nci/adr-res

Row | Compound | Activity [1] [%] | Activity [2] | Activity [3] | pIC50 [4] | Activity [5] | Activity [6] | Flu intensity [7] | Activity [8] | Flu intensity [9] | Activity [10] | Ratio EC50 [11] | Flu intensity [12] | Activity [13] | Activity [14] | pIC50 [15] | Activity [16] | EC50 [17] [µM] | logP [18] | inhibition (INH) [19]
1 | C=C1CC[C@H]2[C@@H](/C=C(\C)C(=O)[C@@]3(O)C[C@H](C)[C@H](OC(=O)c4ccccc4)[C@@H]3[C@H]1OC(=O)c1ccccc1)C2(C)C | 23.9 | 104.4 | 196.8 | 4.88 | 102 | 148.1 | 204.8 | 215.4 | 204.8 | 215.4 | 34.4 | 197.5 | 102.7 | 144.5 | 4.20 | 146.8 |  |  | 
2 | COc1ccc(CCN(C)CCCC(C#N)(c2ccc(OC)c(OC)c2)C(C)C)cc1OC (stereo unspecified) | 8.4 |  | 157.1 |  | 92.2 | 137.4 | 170 |  |  |  | 7.1 |  |  |  |  |  |  |  | 
3 | C=C1CC[C@H]2[C@@H](/C=C(\C)C(=O)[C@@]3(O)C[C@H](C)[C@H](O)[C@@H]3[C@H]1OC(=O)Cc1cccc3ccccc13)C2(C)C | 15.5 | 102.2 | 205.9 | 4.98 | 94.2 | 138.7 | 182.1 | 196.8 | 168.1 | 131.1 | 16 | 141.1 | 96.3 | 148.5 | 4.47 | 134.9 |  |  | 
4 | C=C1CC[C@H]2[C@@H]([C@@H]3O[C@]4(C[C@H](C)[C@H](OC(=O)c5ccccc5)[C@@H]4[C@H]1OC(=O)c1ccccc1)C(=O)[C@H]3C)C2(C)C | 4.3 |  |  | 4.46 |  |  |  |  |  |  | 1.7 |  |  |  | < 4.00 |  | 20.49 |  | 
5 | C=C1CC[C@H]2[C@@H]([C@@H]3O[C@]4(C[C@H](C)[C@H](OC(C)=O)[C@@H]4[C@H]1OC(C)=O)C(=O)[C@H]3C)C2(C)C | 13 |  |  | 4.90 |  |  |  |  |  |  | 10.7 |  |  |  | < 4.00 |  | 3.23 | 3.4 | 
6 | C=C1CC[C@H]2[C@@H](/C=C(\C)C(=O)[C@@]3(O)C[C@H](C)[C@H](OC(=O)CC)[C@@H]3[C@H]1OC(=O)Cc1cccc3ccccc13)C2(C)C | 14.4 | 101.2 | 235.8 | 5.01 | 100.9 | 131.4 | 204.6 | 188.2 | 167.8 | 143.5 | 28.6 | 149.4 | 94.8 | 137.9 | 4.12 | 138.5 |  |  | Dose-dependent effect
